In ChEMBL document CHEMBL2406916, “7-Hydroxy-(E)-3-phenylmethylene-chroman-4-one analogues as efflux pump inhibitors against Mycobacterium smegmatis mc² 155” (2013):
In brackets after ≈: the same amount, converted by molar mass. Activity calls are given as the source filed them. The rule behind the calls is not given here.

Columns and labels:
[1] = test system: Mycolicibacterium smegmatis; experiment: Antimicrobial activity against Mycobacterium smegmatis MC2 155 ATCC 700084 at 125 mg/L after 72 hrs by MTT assay in presence of EtBr; format: functional
[2] = test system: Mycolicibacterium smegmatis MC2 155; experiment: Inhibition of multidrug resistance efflux pump in Mycobacterium smegmatis MC2 155 ATCC 700084 assessed as reduction in EtBr MIC at 125 mg/L by MTT assay relative to control
[3] = test system: Mycolicibacterium smegmatis; experiment: Antimicrobial activity against Mycobacterium smegmatis MC2 155 ATCC 700084 after 72 hrs by MTT assay; format: functional; settings: MC2 155 ATCC 700084, 72 h
[4] = test system: Mycolicibacterium smegmatis MC2 155; experiment: Inhibition of multidrug resistance efflux pump in Mycobacterium smegmatis MC2 155 ATCC 700084 assessed as EtBr accumulation at half concentration of MIC measured every 3 mins interval for 45 mins by fluorometric method
How it was run: (§1)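 Cells are grown in 7H9/OADC at 37 °C to OD600 0.8, then pelleted and exposed to EtBr with test compound. Verapamil, reserpine, CCCP and DMSO serve as controls. EtBr fluorescence (excitation 530 nm, emission 600 nm) is read every 3 min for 45 min in a microplate spectrofluorimeter. Test concentrations are fractions (1/2, 1/4, 1/8) of each compound's MIC.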

[5] = test system: Mycolicibacterium smegmatis; experiment: Antimicrobial activity against Mycobacterium smegmatis MC2 155 ATCC 700084 at 62.5 mg/L after 72 hrs by MTT assay in presence of EtBr; format: functional
[6] = test system: Mycolicibacterium smegmatis MC2 155; experiment: Inhibition of multidrug resistance efflux pump in Mycobacterium smegmatis MC2 155 ATCC 700084 assessed as reduction in EtBr MIC at 62.5 mg/L by MTT assay relative to control
[7] = test system: Mycolicibacterium smegmatis; experiment: Antimicrobial activity against Mycobacterium smegmatis MC2 155 ATCC 700084 at 40 mg/L after 72 hrs by MTT assay in presence of EtBr; format: functional
[8] = test system: Mycolicibacterium smegmatis; experiment: Antimicrobial activity against Mycobacterium smegmatis MC2 155 ATCC 700084 at 80 mg/L after 72 hrs by MTT assay in presence of EtBr; format: functional
[9] = test system: Mycolicibacterium smegmatis MC2 155; experiment: Inhibition of multidrug resistance efflux pump in Mycobacterium smegmatis MC2 155 ATCC 700084 assessed as EtBr accumulation at 31.5 mg/L measured every 3 mins interval for 45 mins by spectrofluorometric method; how it was run: as §1
[10] = test system: Mycolicibacterium smegmatis MC2 155; experiment: Inhibition of multidrug resistance efflux pump in Mycobacterium smegmatis MC2 155 ATCC 700084 assessed as EtBr accumulation at 31.5 mg/L measured every 3 mins interval for 45 mins by fluorometric method; how it was run: as §1
[11] = test system: Mycolicibacterium smegmatis MC2 155; experiment: Inhibition of multidrug resistance efflux pump in Mycobacterium smegmatis MC2 155 ATCC 700084 assessed as reduction in EtBr MIC at 250 mg/L by MTT assay relative to control
[12] = test system: Mycolicibacterium smegmatis; experiment: Antimicrobial activity against Mycobacterium smegmatis MC2 155 ATCC 700084 at 31.2 mg/L after 72 hrs by MTT assay in presence of EtBr; format: functional
[13] = test system: Mycolicibacterium smegmatis MC2 155; experiment: Inhibition of multidrug resistance efflux pump in Mycobacterium smegmatis MC2 155 ATCC 700084 assessed as reduction in EtBr MIC at 31.2 mg/L by MTT assay relative to control
[14] = test system: Mycolicibacterium smegmatis MC2 155; experiment: Inhibition of multidrug resistance efflux pump in Mycobacterium smegmatis MC2 155 ATCC 700084 assessed as EtBr accumulation at 12.5 mg/L measured every 3 mins interval for 45 mins by fluorometric method; how it was run: as §1
[15] = test system: Mycolicibacterium smegmatis; experiment: Antimicrobial activity against Mycobacterium smegmatis MC2 155 ATCC 700084 at 16 mg/L after 72 hrs by MTT assay in presence of EtBr; format: functional
[16] = test system: Mycolicibacterium smegmatis MC2 155; experiment: Inhibition of multidrug resistance efflux pump in Mycobacterium smegmatis MC2 155 ATCC 700084 assessed as reduction in EtBr MIC at 16 mg/L by MTT assay relative to control
[17] = test system: Mycolicibacterium smegmatis MC2 155; experiment: Inhibition of multidrug resistance efflux pump in Mycobacterium smegmatis MC2 155 ATCC 700084 assessed as EtBr accumulation at 128 mg/L measured every 3 mins interval for 45 mins by fluorometric method; how it was run: as §1

SMILES	fractional inhibitory concentration index (FICI) [1]	fold change (FC) [2]	MIC [3] [µg/mL]	Activity [4]	fractional inhibitory concentration index (FICI) [5]	fold change (FC) [6]	further results
O=C1/C(=C/c2cccc(Br)c2)COc2cc(O)ccc21	0.75	2	500 (≈ 1510 µM)				
COc1ccccc1/C=C1\COc2cc(O)ccc2C1=O	0.75	4	250 (≈ 886 µM)	Active			
CC[n+]1c(-c2ccccc2)c2cc(N)ccc2c2ccc(N)cc21.[Br-] [HOMIDIUM BROMIDE]			16				
O=C1/C(=C/c2ccc(C(F)(F)F)cc2)COc2cc(O)ccc21	0.75	4	250 (≈ 781 µM)				
COc1ccc(/C=C2\COc3c(ccc(O)c3O)C2=O)cc1 [INTRICATINOL]			125 (≈ 419 µM)		1	2	
COc1ccc(CCN(C)CCCC(C#N)(c2ccc(OC)c(OC)c2)C(C)C)cc1OC (stereo not drawn)			300 (≈ 660 µM)				fractional inhibitory concentration index (FICI) [7]: 0.63; fractional inhibitory concentration index (FICI) [8]: 0.552
C=CCOc1ccccc1/C=C1\COc2cc(O)ccc2C1=O	0.75	2	500 (≈ 1620 µM)				
COc1cccc(/C=C2\COc3cc(O)ccc3C2=O)c1	0.75	2	500 (≈ 1770 µM)				
C=CCOc1cccc(/C=C2\COc3cc(O)ccc3C2=O)c1	0.62	8	250 (≈ 811 µM)	Active	0.5	4	Activity [9]: Active; Activity [10]: Active
O=C1/C(=C/c2ccccc2F)COc2cc(O)ccc21			125 (≈ 463 µM)	Active	0.75	4	Activity [9]: Active; Activity [10]: Active
O=C1/C(=C/c2ccccc2)COc2cc(O)ccc21	0.37	8	500 (≈ 1980 µM)	Active	0.37	4	
O=C1/C(=C/c2ccccc2Cl)COc2cc(O)ccc21			125 (≈ 436 µM)		1	2	
C=CCOc1ccc(/C=C2\COc3cc(O)ccc3C2=O)cc1	0.75	2	250 (≈ 811 µM)				
O=C1/C(=C/c2cccc(F)c2)COc2cc(O)ccc21	0.75	4	250 (≈ 925 µM)	Active			
O=C1/C(=C/c2ccc(O)cc2)COc2cc(O)ccc21	0.56	16	250 (≈ 932 µM)	Active	0.37	8	
COc1ccc(/C=C2\COc3cc(O)cc(O)c3C2=O)cc1						2	fold change (FC) [11]: 4
O=C1/C(=C/c2ccc(F)cc2)COc2cc(O)ccc21	0.75	4	250 (≈ 925 µM)	Active			
O=C1/C(=C/c2cccc(Cl)c2)COc2cc(O)ccc21	1	2	250 (≈ 872 µM)				
COc1ccc(/C=C2\COc3cc(O)ccc3C2=O)cc1 [BONDUCELLIN]			125 (≈ 443 µM)	Active	0.62	8	fractional inhibitory concentration index (FICI) [12]: 0.5; fold change (FC) [13]: 4
N#CC(C#N)=NNc1cccc(Cl)c1 [CARBONYL CYANIDE M-CHLOROPHENYLHYDRAZONE]			25 (≈ 122 µM)				Activity [14]: Active; fractional inhibitory concentration index (FICI) [15]: 1.14; fold change (FC) [16]: 2
COC(=O)[C@H]1[C@H]2C[C@@H]3c4[nH]c5cc(OC)ccc5c4CCN3C[C@H]2C[C@@H](OC(=O)c2cc(OC)c(OC)c(OC)c2)[C@@H]1OC [RESERPINE]			256 (≈ 421 µM)				Activity [17]: Active; fractional inhibitory concentration index (FICI) [7]: 0.4
O=C1/C(=C/c2ccc(Cl)cc2)COc2cc(O)ccc21	0.75	4	250 (≈ 872 µM)	Active			
O=C1/C(=C/c2cccc(O)c2)COc2cc(O)ccc21	0.5	4	500 (≈ 1860 µM)	Active			
O=C1/C(=C/c2ccccc2Br)COc2cc(O)ccc21			125 (≈ 377 µM)		1	2	
COc1ccc(/C=C2\COc3c(ccc(O)c3OC)C2=O)cc1 [E-8-METHOXYBONDUCELLIN]			125 (≈ 400 µM)		1	2	
O=C1/C(=C/c2ccc(Br)cc2)COc2cc(O)ccc21	0.75	2	500 (≈ 1510 µM)				
